Data reported in ChEMBL document CHEMBL1131324 (J Med Chem, 1998).

What was measured:
[1] = target: 5-hydroxytryptamine receptor 2A (Homo sapiens, UniProt P28223); experiment: Binding affinity for human 5-hydroxytryptamine 2A receptor
In short: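 Human cloned receptor expressed in HEK 293 cells; displacement of [³H]ketanserin in 50 mM Tris-HCl (pH 7.7 at 25 °C). Test compound over a concentration range, 30-45 min at 37 °C; filtration with ice-cold buffer wash, bound label by scintillation counting; pKi reported as mean (SEM, n) or individual values where n = 2.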

[2] = target: 5-hydroxytryptamine receptor 1D (Homo sapiens, UniProt P28221); experiment: Binding affinity for human 5-hydroxytryptamine 1D receptor
5-hydroxytryptamine receptor 1D, sequence (P28221 whole entry): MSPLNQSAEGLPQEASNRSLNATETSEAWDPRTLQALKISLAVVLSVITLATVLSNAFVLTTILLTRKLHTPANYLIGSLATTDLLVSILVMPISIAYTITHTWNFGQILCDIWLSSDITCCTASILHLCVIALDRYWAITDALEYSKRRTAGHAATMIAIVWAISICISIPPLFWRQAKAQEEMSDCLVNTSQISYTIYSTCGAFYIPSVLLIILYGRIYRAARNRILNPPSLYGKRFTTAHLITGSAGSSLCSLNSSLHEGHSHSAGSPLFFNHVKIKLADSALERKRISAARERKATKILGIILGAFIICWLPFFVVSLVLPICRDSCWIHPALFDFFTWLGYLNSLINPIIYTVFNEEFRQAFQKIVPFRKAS

[3] = target: T1, 5-hydroxytryptamine receptor 1B (Homo sapiens, UniProt P28222); experiment: Binding affinity for human 5-hydroxytryptamine 1B receptor
T1 sequence (P28222 whole entry): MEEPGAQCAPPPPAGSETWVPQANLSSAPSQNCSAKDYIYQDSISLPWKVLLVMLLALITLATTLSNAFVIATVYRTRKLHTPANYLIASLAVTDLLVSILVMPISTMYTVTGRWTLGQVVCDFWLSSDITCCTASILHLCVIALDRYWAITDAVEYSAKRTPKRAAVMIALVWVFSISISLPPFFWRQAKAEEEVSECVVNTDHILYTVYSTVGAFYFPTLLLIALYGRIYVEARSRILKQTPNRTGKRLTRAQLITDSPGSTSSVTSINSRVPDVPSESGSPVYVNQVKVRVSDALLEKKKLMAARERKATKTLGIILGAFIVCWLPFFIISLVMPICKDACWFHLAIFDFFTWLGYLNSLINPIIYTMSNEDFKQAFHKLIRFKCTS

[4] = target: T1, 5-hydroxytryptamine receptor 1B; experiment: Effect of compound on [35S]GTP-gamma-S, radioligand binding CHO cells expressing human 5-hydroxytryptamine 1B receptor; assay type: functional, cell-based
[5] = target: T2, Serotonin 1 receptors; 5-HT1B & 5-HT1D (Homo sapiens) (UniProt P28222+P28221); settings: Cavia porcellus
[6] = species on record: Cavia porcellus; experiment: Mean maximum temperature drop on SK & F 99101H (-1.22(0.27)) -induced Hypothermia at 8 hr postdose treatment(* p< 0.05 vs SK & F 99101H controls).; assay type: functional
In short: (§1)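 Male Dunkin-Hartley guinea pigs, n = 6/group. Compound given 5.0 mg/kg po, then SK&F 99101H 30 mg/kg ip at 2, 4, 8 or 24 h postdose; 8 and 24 h data come from a second independent experiment. Rectal temperature measured by probe 4–5 cm deep. Mean maximum temperature drop, also expressed as % of SK&F 99101H controls.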

[7] = species on record: Cavia porcellus; experiment: (§2) Compound was tested for % of SK & F 99101H controls on induced Hypothermia at 4 h postdose treatment.; assay type: functional; in short: as §1
[8] = species on record: Cavia porcellus; experiment: Mean maximum temperature drop on SK & F 99101H (-2.23(0.13)) -induced Hypothermia at 8 hr postdose treatment(** p< 0.01 vs SK & F 99101H controls).; assay type: functional; in short: as §1
[9] = target: Muscarinic acetylcholine receptor M2 (Homo sapiens, UniProt P08172); experiment: Compound was tested for binding affinity against human cloned Muscarinic acetylcholine receptor M2
In short: (§3)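 Radioligand competition run to literature procedures, giving pKi. Receptor preparation incubated with radioligand and a range of test concentrations for 30–45 min at 37 °C. Rapid filtration, ice-cold buffer wash, dried filters scintillation-counted. Mean ± SEM, or individual values where n = 2.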

[10] = target: D(2) dopamine receptor (Homo sapiens, UniProt P14416); experiment: Compound was tested for binding affinity against human cloned Dopamine receptor D2
D(2) dopamine receptor, sequence (P14416 whole entry): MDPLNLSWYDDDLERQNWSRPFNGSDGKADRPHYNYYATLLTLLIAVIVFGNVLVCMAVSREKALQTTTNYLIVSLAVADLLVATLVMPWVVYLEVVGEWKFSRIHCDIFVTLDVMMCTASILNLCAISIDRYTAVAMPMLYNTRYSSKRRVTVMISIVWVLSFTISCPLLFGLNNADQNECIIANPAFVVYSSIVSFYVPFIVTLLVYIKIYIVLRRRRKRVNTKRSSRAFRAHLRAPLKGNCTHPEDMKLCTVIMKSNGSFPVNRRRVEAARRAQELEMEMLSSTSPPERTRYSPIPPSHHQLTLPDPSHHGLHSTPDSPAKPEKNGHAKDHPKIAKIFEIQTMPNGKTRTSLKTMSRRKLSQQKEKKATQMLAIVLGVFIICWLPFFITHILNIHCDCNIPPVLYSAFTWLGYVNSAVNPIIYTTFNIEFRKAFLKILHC
In short: (§4)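 Human D2 or D3 receptors expressed in CHO cells, displacement of [3H]spiperone, giving pKi. Incubated 30–45 min at 37 °C with a range of test concentrations. Filtered, washed with ice-cold buffer, bound label counted by scintillation.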

[11] = target: T2, Serotonin 1 receptors; 5-HT1B & 5-HT1D (Homo sapiens); settings: Cavia porcellus; 10.0 mg/kg
[12] = target: T2, Serotonin 1 receptors; 5-HT1B & 5-HT1D (Homo sapiens); settings: Cavia porcellus; remark: listed apart in the source
[13] = target: Serotonin 4 (5-HT4) receptor (Sus scrofa, UniProt Q6Q253); experiment: Compound was tested for binding affinity against piglet hippocampus 5-hydroxytryptamine 4 receptor; assay type: tissue-based
In short: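 pKi from displacement of [125I]SB-207710 in piglet hippocampus. Radioligand and a range of test concentrations incubated 30–45 min at 37 °C, then rapidly filtered, washed with ice-cold buffer and counted by scintillation.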

[14] = target: Histamine H2 receptor (Cavia porcellus, UniProt P47747); experiment: Compound was tested for binding affinity towards Histamine H2 receptor; in short: as §3
Histamine H2 receptor, sequence (P47747 whole entry): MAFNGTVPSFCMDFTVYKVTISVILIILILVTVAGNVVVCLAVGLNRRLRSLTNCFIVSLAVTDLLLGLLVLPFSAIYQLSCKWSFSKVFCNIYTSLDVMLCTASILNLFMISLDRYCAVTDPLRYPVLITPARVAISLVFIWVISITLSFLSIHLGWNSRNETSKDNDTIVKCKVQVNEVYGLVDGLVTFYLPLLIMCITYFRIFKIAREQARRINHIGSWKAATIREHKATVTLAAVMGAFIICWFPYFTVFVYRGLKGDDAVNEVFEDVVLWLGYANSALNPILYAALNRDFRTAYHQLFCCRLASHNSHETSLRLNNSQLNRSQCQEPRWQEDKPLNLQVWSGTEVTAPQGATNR

[15] = target: Beta-2 adrenergic receptor (Homo sapiens, UniProt P07550); experiment: Compound was tested for binding affinity against human cloned Beta-2 adrenergic receptor; in short: as §3
[16] = target: T2, Serotonin 1 receptors; 5-HT1B & 5-HT1D (Homo sapiens); settings: Cavia porcellus; remark: listed apart in the source
[17] = species on record: Cavia porcellus; experiment: Body temperature drop at SK & F 99101H positive control dose (* p< 0.01 vs vehicle/vehicle controls) in Guinea pig.; assay type: functional
[18] = test system: Cavia porcellus; experiment: Body temperature drop at 22 mg/kg po dosage in Guinea pig; assay type: functional
[19] = target: 5-hydroxytryptamine receptor 2C (Homo sapiens, UniProt P28335); experiment: Compound was tested for binding affinity against human 5-hydroxytryptamine 2C receptor
In short: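 Competition binding against human cloned 5-HT2C receptor expressed in HEK 293 cells. [3H]mesulergine was the radioligand. Incubation in 50 mM Tris-HCl (pH 7.7 at 25 °C) with a range of test concentrations for 30–45 min at 37 °C. Samples were rapidly filtered, washed with ice-cold buffer, and counted by scintillation. pKi is given as mean (SEM, n) or as individual values where n = 2.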

[20] = target: T2, Serotonin 1 receptors; 5-HT1B & 5-HT1D (Homo sapiens); settings: Cavia porcellus; 0.3 mg/kg
[21] = target: T2, Serotonin 1 receptors; 5-HT1B & 5-HT1D (Homo sapiens); settings: Cavia porcellus; 3.0 mg/kg
[22] = test system: Cavia porcellus; experiment: Body temperature drop at 4.6 mg/kg po dosage in Guinea pig.; assay type: functional
[23] = target: Histamine H1 receptor (Cavia porcellus, UniProt P31389); experiment: Compound was tested for binding affinity against Histamine H1 receptor.; in short: as §3
Histamine H1 receptor, sequence (P31389 whole entry): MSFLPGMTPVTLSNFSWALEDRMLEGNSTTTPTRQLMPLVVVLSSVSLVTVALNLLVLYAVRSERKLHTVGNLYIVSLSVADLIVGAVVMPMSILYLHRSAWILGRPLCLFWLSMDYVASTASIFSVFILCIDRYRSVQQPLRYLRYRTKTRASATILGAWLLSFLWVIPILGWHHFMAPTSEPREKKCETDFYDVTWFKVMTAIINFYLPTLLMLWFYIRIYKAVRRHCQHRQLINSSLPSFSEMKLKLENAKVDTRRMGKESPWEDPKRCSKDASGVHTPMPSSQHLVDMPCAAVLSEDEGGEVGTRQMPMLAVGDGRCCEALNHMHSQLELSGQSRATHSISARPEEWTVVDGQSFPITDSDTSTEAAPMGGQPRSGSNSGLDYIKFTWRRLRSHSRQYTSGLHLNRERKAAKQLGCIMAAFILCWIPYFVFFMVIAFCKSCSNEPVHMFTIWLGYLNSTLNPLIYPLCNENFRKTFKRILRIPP

[24] = target: Muscarinic acetylcholine receptor M1 (Homo sapiens, UniProt P11229); experiment: Compound was tested for binding affinity against human cloned Muscarinic acetylcholine receptor M1; in short: as §3
[25] = species on record: Cavia porcellus; experiment: Compound was tested for % of SK & F 99101H controls on induced Hypothermia at 8 hr postdose treatment.; assay type: functional; in short: as §1
[26] = species on record: Cavia porcellus; experiment: Compound was tested for % of SK & F 99101H controls on induced Hypothermia at 24 hr postdose treatment.; assay type: functional; in short: as §1
[27] = target: T2, Serotonin 1 receptors; 5-HT1B & 5-HT1D (Homo sapiens); settings: Cavia porcellus; remark: listed apart in the source
[28] = target: 5-hydroxytryptamine receptor 1F (Homo sapiens, UniProt P30939); experiment: Compound was tested for binding affinity against human 5-hydroxytryptamine 1F receptor
In short: (§5)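 Competition binding giving pKi. Human cloned 5-HT1A in HEK 293 cells vs [3H]-8-OH-DPAT; human 5-HT1E and 5-HT1F in CHO cells vs [3H]-5-HT. Radioligand with a concentration range of test compound, 30–45 min at 37 °C. Rapid filtration, ice-cold buffer wash, scintillation counting. Mean ± SEM, or individual values where n = 2.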

[29] = test system: Cavia porcellus; experiment: Body temperature drop at 2.2 mg/kg po dosage in Guinea pig.; assay type: functional
[30] = target: Alpha-2A adrenergic receptor (Homo sapiens, UniProt P08913); experiment: Compound was tested for binding affinity against human cloned Alpha-2A adrenergic receptor; in short: as §3
[31] = target: Alpha-1A adrenergic receptor (Rattus norvegicus, UniProt P43140); experiment: Compound was tested for binding affinity against Alpha-1A adrenergic receptor (rat submaxillary gland); in short: as §3
Alpha-1A adrenergic receptor, sequence (P43140 whole entry): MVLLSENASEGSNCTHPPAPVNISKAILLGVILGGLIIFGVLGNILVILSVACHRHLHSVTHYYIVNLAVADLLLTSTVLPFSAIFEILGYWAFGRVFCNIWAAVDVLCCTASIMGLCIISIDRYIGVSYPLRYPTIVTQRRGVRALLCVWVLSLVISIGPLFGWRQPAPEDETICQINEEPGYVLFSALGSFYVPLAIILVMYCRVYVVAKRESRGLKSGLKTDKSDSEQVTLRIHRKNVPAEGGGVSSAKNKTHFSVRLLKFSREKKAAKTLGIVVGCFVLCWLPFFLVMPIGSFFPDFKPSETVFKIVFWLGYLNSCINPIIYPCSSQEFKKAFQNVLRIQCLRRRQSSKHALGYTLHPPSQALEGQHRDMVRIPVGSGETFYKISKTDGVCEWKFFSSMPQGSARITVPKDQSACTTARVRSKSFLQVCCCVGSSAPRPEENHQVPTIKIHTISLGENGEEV

[32] = target: T2, Serotonin 1 receptors; 5-HT1B & 5-HT1D (Homo sapiens); settings: Cavia porcellus; 1.0 mg/kg
[33] = species on record: Cavia porcellus; experiment: Compound was tested for % of SK & F 99101H controls on induced Hypothermia at 2 hr postdose.; assay type: functional; in short: as §1
[34] = species on record: Cavia porcellus; experiment: as §2; assay type: functional; in short: as §1; remark: listed apart in the source
[35] = target: Alpha-2B adrenergic receptor (Mus musculus, UniProt P30545); experiment: Compound was tested for binding affinity against Alpha-2B adrenergic receptor (NG 108-15 cells) using [3H]RX-821002) as radioligand; assay type: cell-based; in short: as §3
Alpha-2B adrenergic receptor, sequence (P30545 whole entry): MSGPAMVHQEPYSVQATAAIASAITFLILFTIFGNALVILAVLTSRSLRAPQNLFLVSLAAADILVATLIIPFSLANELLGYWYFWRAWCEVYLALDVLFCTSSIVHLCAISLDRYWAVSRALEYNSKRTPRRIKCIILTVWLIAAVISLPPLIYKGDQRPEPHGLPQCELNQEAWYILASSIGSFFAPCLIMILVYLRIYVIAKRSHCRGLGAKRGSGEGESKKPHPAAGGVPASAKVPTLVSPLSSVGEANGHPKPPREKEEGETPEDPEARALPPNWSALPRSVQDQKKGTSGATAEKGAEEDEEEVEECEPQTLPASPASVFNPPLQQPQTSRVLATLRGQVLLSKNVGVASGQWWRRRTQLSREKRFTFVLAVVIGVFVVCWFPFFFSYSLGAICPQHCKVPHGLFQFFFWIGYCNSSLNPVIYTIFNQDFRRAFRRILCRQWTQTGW

[36] = target: T2, Serotonin 1 receptors; 5-HT1B & 5-HT1D (Homo sapiens); settings: Cavia porcellus; remark: listed apart in the source
[37] = target: 5-hydroxytryptamine receptor 1E (Homo sapiens, UniProt P28566); experiment: Compound was tested for binding affinity against human 5-hydroxytryptamine 1E receptor; in short: as §5
[38] = test system: Cavia porcellus; experiment: Body temperature drop at 10 mg/kg po dosage in Guinea pig.; assay type: functional
[39] = species on record: Cavia porcellus; experiment: Mean maximum temperature drop on SK & F 99101H (-1.72(0.09)) -induced Hypothermia at 2 hr postdose treatment(**p< 0.01 vs SK & F 99101H controls).; assay type: functional; in short: as §1
[40] = target: Beta-1 adrenergic receptor (Homo sapiens, UniProt P08588); experiment: Compound was tested for binding affinity against human cloned Beta-1 adrenergic receptor; in short: as §3
Beta-1 adrenergic receptor, sequence (P08588 whole entry): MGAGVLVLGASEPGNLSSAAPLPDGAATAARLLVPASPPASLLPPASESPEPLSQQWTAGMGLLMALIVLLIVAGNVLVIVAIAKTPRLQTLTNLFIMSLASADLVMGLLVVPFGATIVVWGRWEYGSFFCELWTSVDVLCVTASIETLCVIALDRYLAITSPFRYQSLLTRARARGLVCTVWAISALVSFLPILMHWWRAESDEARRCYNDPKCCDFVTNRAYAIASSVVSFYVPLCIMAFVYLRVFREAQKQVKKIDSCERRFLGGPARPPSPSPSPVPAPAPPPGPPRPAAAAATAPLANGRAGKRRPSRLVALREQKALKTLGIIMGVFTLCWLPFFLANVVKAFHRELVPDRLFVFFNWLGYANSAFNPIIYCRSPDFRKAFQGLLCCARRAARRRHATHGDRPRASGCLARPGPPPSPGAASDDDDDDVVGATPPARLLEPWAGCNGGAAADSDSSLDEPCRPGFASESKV

[41] = target: T2, Serotonin 1 receptors; 5-HT1B & 5-HT1D (Homo sapiens); settings: Cavia porcellus; remark: listed apart in the source
[42] = target: Alpha-1B adrenergic receptor (Rattus norvegicus, UniProt P15823); experiment: Compound was tested for binding affinity against Alpha-1B adrenergic receptor (rat liver, [3H] prazosin); in short: as §3
Alpha-1B adrenergic receptor, sequence (P15823 whole entry): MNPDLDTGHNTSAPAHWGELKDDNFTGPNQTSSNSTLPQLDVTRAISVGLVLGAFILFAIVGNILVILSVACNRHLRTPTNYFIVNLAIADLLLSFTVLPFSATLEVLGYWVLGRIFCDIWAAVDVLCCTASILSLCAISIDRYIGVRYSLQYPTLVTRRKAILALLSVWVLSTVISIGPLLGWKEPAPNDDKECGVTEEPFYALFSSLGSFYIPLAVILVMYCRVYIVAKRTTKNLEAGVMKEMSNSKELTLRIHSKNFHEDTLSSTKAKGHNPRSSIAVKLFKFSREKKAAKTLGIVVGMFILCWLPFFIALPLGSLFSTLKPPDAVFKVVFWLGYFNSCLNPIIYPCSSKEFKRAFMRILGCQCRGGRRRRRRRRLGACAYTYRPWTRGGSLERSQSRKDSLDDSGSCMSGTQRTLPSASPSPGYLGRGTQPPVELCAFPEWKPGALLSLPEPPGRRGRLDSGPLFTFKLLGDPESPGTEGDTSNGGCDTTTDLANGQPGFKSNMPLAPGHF

[43] = species on record: Cavia porcellus; experiment: Effect on SK & F 99101H (-2.60(1.37) -induced Hypothermia at 24 hr postdose treatment in guinea pig(** p< 0.01 vs SK & F 99101H controls).; assay type: functional; in short: as §1
[44] = target: 5-hydroxytryptamine receptor 1A (Homo sapiens, UniProt P08908); experiment: Compound was tested for binding affinity against human 5-hydroxytryptamine 1A receptor; in short: as §5
5-hydroxytryptamine receptor 1A, sequence (P08908 whole entry): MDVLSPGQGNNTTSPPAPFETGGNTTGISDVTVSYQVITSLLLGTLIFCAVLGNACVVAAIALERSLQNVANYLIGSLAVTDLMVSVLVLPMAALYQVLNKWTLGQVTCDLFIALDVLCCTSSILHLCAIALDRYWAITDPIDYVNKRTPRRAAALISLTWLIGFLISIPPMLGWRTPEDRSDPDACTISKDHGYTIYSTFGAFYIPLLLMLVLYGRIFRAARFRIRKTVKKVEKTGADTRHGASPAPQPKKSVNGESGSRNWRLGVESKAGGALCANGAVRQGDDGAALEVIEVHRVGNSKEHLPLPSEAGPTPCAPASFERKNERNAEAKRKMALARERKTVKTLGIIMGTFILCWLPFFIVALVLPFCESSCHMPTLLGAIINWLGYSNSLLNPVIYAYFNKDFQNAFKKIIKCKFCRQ

[45] = species on record: Cavia porcellus; experiment: Mean maximum temperature drop on SK & F 99101H (-1.73(0.17)) -induced Hypothermia at 4 hr postdose treatment(** p< 0.01 vs SK & F 99101H controls).; assay type: functional; in short: as §1
[46] = target: D(3) dopamine receptor (Homo sapiens, UniProt P35462); experiment: Compound was tested for binding affinity against human cloned Dopamine receptor D3; in short: as §4

5-hydroxytryptamine receptor 2A, sequence (P28223 whole entry): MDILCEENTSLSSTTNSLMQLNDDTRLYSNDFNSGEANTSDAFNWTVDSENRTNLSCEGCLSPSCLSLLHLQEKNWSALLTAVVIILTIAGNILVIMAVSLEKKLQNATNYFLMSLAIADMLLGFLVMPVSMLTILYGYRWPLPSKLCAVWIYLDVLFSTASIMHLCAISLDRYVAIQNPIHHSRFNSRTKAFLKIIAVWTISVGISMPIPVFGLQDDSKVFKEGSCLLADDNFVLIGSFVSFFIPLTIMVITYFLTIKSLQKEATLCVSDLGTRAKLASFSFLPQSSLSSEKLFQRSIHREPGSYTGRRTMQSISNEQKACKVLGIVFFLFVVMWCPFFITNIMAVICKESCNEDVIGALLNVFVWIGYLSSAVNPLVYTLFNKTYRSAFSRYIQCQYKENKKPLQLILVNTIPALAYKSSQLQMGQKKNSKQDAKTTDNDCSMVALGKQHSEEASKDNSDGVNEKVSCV

Cc1nc(-c2ccc(-c3ccc(C(=O)Nc4ccc5c(c4)C4(CCN(C)CC4)CO5)cc3)c(C)c2)no1
Ki [1]: 1000 nM
Ki [2]: 2000 nM
Ki [3]: 31.6 nM
[35S]GTPγS binding stimulation [4]: -64%

Cc1cc(C(=O)Nc2ccc(C)c(N3CCN(C)CC3)c2)ccc1Br
Ki [1]: 126 nM
Ki [2]: 39.8 nM
Ki [3]: 12.6 nM

Cc1nc(-c2ccc(-c3ccc(C(=O)Nc4ccc5c(c4)N(CCN(C)C)CCO5)cc3)c(C)c2)no1
Ki [1]: 3.98 nM
Ki [2]: 20 nM
Ki [3]: 2.51 nM
[35S]GTPγS binding stimulation [4]: 91%

COc1ccc(NC(=O)c2ccc(-c3ccc(-c4noc(C)n4)cc3C)cc2)cc1OCCN(C)C
Ki [2]: 31.6 nM
[35S]GTPγS binding stimulation [4]: 139%

Cc1cc(C(=O)Nc2cccc(N3CCN(C)CC3)c2)ccc1Br
Ki [1]: 316 nM
Ki [2]: 200 nM
Ki [3]: 126 nM

Cc1nc(-c2ccc(-c3ccc(C(=O)Nc4cc5c(c(OCCN(C)C)c4)OCC5)cc3)c(C)c2)no1
Ki [1]: 50.1 nM
Ki [2]: 25.1 nM
Ki [3]: 1.58 nM
[35S]GTPγS binding stimulation [4]: 207%

COc1ccc(NC(=O)c2ccc(-c3ccc(-c4noc(C)n4)cc3C)cc2)cc1CCCN(C)C
Ki [1]: 6.31 nM
Ki [2]: 100 nM
Ki [3]: 3.16 nM
[35S]GTPγS binding stimulation [4]: -44%

COc1ccc(NC(=O)c2ccc(Br)c(C)c2)cc1N1CCN(C)CC1
Ki [1]: 200 nM
Ki [2]: 12.6 nM
Ki [3]: 6.31 nM

COc1cc2c(cc1OCCN(C)C)N(C(=O)c1ccc(-c3ccc(-c4noc(C)n4)cc3C)cc1)CC2
Ki [1]: 316 nM
Ki [2]: 5.01 nM
Ki [3]: 0.501 nM

COc1ccc(NC(=O)c2ccc(-c3ccc(-c4noc(C)n4)cc3C)cc2)cc1NCCN(C)C
Ki [1]: 5.01 nM
Ki [2]: 39.8 nM
Ki [3]: 2.51 nM
[35S]GTPγS binding stimulation [4]: 108%

Cc1nc(-c2ccc(-c3ccc(C(=O)N4CCc5cc6c(cc54)C4(CCN(C)CC4)CO6)cc3)c(C)c2)no1 [SB-224289]
Degrees Centigrade [5]: -1.63 °C
Ki [1]: 1580 nM
Body temp drop [6]: -0.53 °C
Control [7]: 15%
Body temp drop [8]: -1.1 °C
Ki [9]: > 1000 nM
Ki [10]: > 1000 nM
Control [11]: 35%
Body temperature drop [12]: -0.12 °C
Ki [13]: > 1000 nM
Ki [14]: > 1000 nM
Ki [15]: > 1000 nM
Body temp drop [16]: -0.67 °C
Mean maximumtemp drop [17]: -2 °C
Body temperature drop [18]: -0.03 °C
Ki [19]: 631 nM
Control [20]: 93%
Control [21]: 52%
Body temperature drop [22]: -0.05 °C
Ki [23]: > 1000 nM
Ki [24]: > 1000 nM
Control [25]: 48%
Control [26]: 50%
Body temperature drop [27]: -1.92 °C
Ki [28]: > 10000 nM
Body temperature drop [29]: -0.23 °C
Ki [30]: > 1000 nM
Ki [31]: > 1000 nM
Control [32]: 85%
Control [33]: 22%
Control [34]: 43%
Ki [35]: > 1000 nM
Degrees Centigrade [36]: -1.77 °C
Ki [37]: > 10000 nM
Body temperature drop [38]: -0.03 °C
Body temp drop [39]: -0.38 °C
Ki [40]: > 1000 nM
Degrees Centigrade [41]: -1 °C
Simulation [4]: -62%
Ki [42]: > 1000 nM
Body temp drop [43]: -1.31 °C
Ki [44]: > 3160 nM
Body temp drop [45]: -0.27 °C
Ki [46]: > 1000 nM
